In ChEMBL document CHEMBL4689842, “EUbOPEN Chemogenomics Library wave 1” (2021):

Test system: U2OS
Assay: Multiplex assay against U2OS
Format: toxicity, cell-based
Conditions: human
Procedure, shortened: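 Cells stained live at seeding with Hoechst33342, BioTracker Green Microtubule Cytoskeleton Dye, MitoTracker Red and Annexin V Alexa Fluor 680 were imaged on a CQ1 microscope at 37°C and 5% CO2 after compound addition. Their classification by CellPathfinder machine-learning gating ran from Hoechst high-intensity objects versus normal cells, to healthy, pyknosed or fragmented nuclei among normal cells, to mitotic or apoptotic among pyknosed cells. Tubulin, mitochondrial-mass and membrane-permeability phenotypes are per cents of healthy-nucleus cells.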

[1] = 12 h, 1 µM, compound concentration 1 uM, replicate 1
[2] = 12 h, 1 µM, compound concentration 1 uM, replicate 2
[3] = 12 h, 10 µM, compound concentration 10 uM, replicate 1
[4] = 12 h, 10 µM, compound concentration 10 uM, replicate 2
[5] = 24 h, 1 µM, compound concentration 1 uM, replicate 1
[6] = 24 h, 1 µM, compound concentration 1 uM, replicate 2
[7] = 24 h, 10 µM, compound concentration 10 uM, replicate 1
[8] = 24 h, 10 µM, compound concentration 10 uM, replicate 2
[9] = 48 h, 1 µM, compound concentration 1 uM, replicate 1
[10] = 48 h, 1 µM, compound concentration 1 uM, replicate 2
[11] = 48 h, 10 µM, compound concentration 10 uM, replicate 1
[12] = 48 h, 10 µM, compound concentration 10 uM, replicate 2

With `O=C(O)c1ccc2cc(-c3ccc(O)c(C45CC6CC(CC(C6)C4)C5)c3)ccc2c1` [O-DEMETHYLATED ADAPALENE] the “Population Apoptotic (%)” value [1] was 50%, the “Population Fragmented Nuclei (%)” value [1] was 21% and the “Population Healthy Nuclei (%)” value [1] was 66%. For the same compound, the “Population Hoechst High Intensity Objects (%)” value [1] was 11%, the “Population Membrane Permeable-Phenotype (%)” value [1] was 13% and the “Population Mitochondria Different-Phenotype (%)” value [1] was 12%. For the same compound, the “Population Mitotic Cells (%)” value [1] was 50%, the “Population Normal (%)” value [1] was 88% and the “Population Pyknosed Nuclei (%)” value [1] was 11%. The “Population Tubulin-Different-Phenotype (%)” value [1] was 15%, the “Total Cell Count” value [1] was 98 and the “Population Apoptotic (%)” value [2] was 100%. For the same compound, the “Population Fragmented Nuclei (%)” value [2] was 8%, the “Population Healthy Nuclei (%)” value [2] was 87% and the “Population Hoechst High Intensity Objects (%)” value [2] was 9%. For the same compound, the “Population Membrane Permeable-Phenotype (%)” value [2] was 6%, the “Population Mitochondria Different-Phenotype (%)” value [2] was 16% and the “Population Mitotic Cells (%)” value [2] was 0%. The “Population Normal (%)” value [2] was 90%, the “Population Pyknosed Nuclei (%)” value [2] was 3% and the “Population Tubulin-Different-Phenotype (%)” value [2] was 16%. The “Total Cell Count” value [2] was 62, the “Population Apoptotic (%)” value [3] was 66% and the “Population Fragmented Nuclei (%)” value [3] was 9%. For the same compound, the “Population Healthy Nuclei (%)” value [3] was 85%, the “Population Hoechst High Intensity Objects (%)” value [3] was 6% and the “Population Membrane Permeable-Phenotype (%)” value [3] was 4%. The “Population Mitochondria Different-Phenotype (%)” value [3] was 15%, the “Population Mitotic Cells (%)” value [3] was 33% and the “Population Normal (%)” value [3] was 93%. For the same compound, the “Population Pyknosed Nuclei (%)” value [3] was 4%, the “Population Tubulin-Different-Phenotype (%)” value [3] was 11% and the “Total Cell Count” value [3] was 205. For the same compound, the “Population Apoptotic (%)” value [4] was 100%, the “Population Fragmented Nuclei (%)” value [4] was 11% and the “Population Healthy Nuclei (%)” value [4] was 87%. The “Population Hoechst High Intensity Objects (%)” value [4] was 2%, the “Population Membrane Permeable-Phenotype (%)” value [4] was 1% and the “Population Mitochondria Different-Phenotype (%)” value [4] was 16%. The “Population Mitotic Cells (%)” value [4] was 0%, the “Population Normal (%)” value [4] was 97% and the “Population Pyknosed Nuclei (%)” value [4] was 1%. The “Population Tubulin-Different-Phenotype (%)” value [4] was 25%, the “Total Cell Count” value [4] was 83 and the “Population Apoptotic (%)” value [5] was 30%. The “Population Fragmented Nuclei (%)” value [5] was 15%, the “Population Healthy Nuclei (%)” value [5] was 73% and the “Population Hoechst High Intensity Objects (%)” value [5] was 11%. For the same compound, the “Population Membrane Permeable-Phenotype (%)” value [5] was 10%, the “Population Mitochondria Different-Phenotype (%)” value [5] was 13% and the “Population Mitotic Cells (%)” value [5] was 70%. For the same compound, the “Population Normal (%)” value [5] was 89%, the “Population Pyknosed Nuclei (%)” value [5] was 11% and the “Population Tubulin-Different-Phenotype (%)” value [5] was 10%. The “Total Cell Count” value [5] was 100, the “Population Apoptotic (%)” value [6] was 100% and the “Population Fragmented Nuclei (%)” value [6] was 7%. The “Population Healthy Nuclei (%)” value [6] was 89%, the “Population Hoechst High Intensity Objects (%)” value [6] was 6% and the “Population Membrane Permeable-Phenotype (%)” value [6] was 6%. For the same compound, the “Population Mitochondria Different-Phenotype (%)” value [6] was 30%, the “Population Mitotic Cells (%)” value [6] was 0% and the “Population Normal (%)” value [6] was 93%. For the same compound, the “Population Pyknosed Nuclei (%)” value [6] was 3%, the “Population Tubulin-Different-Phenotype (%)” value [6] was 18% and the “Total Cell Count” value [6] was 60. The “Population Apoptotic (%)” value [7] was 64%, the “Population Fragmented Nuclei (%)” value [7] was 15% and the “Population Healthy Nuclei (%)” value [7] was 77%. The “Population Hoechst High Intensity Objects (%)” value [7] was 5%, the “Population Membrane Permeable-Phenotype (%)” value [7] was 4% and the “Population Mitochondria Different-Phenotype (%)” value [7] was 20%. The “Population Mitotic Cells (%)” value [7] was 35%, the “Population Normal (%)” value [7] was 94% and the “Population Pyknosed Nuclei (%)” value [7] was 7%. The “Population Tubulin-Different-Phenotype (%)” value [7] was 14%, the “Total Cell Count” value [7] was 206 and the “Population Apoptotic (%)” value [8] was 0%. The “Population Fragmented Nuclei (%)” value [8] was 14%, the “Population Healthy Nuclei (%)” value [8] was 81% and the “Population Hoechst High Intensity Objects (%)” value [8] was 7%. For the same compound, the “Population Membrane Permeable-Phenotype (%)” value [8] was 7%, the “Population Mitochondria Different-Phenotype (%)” value [8] was 26% and the “Population Mitotic Cells (%)” value [8] was 100%. The “Population Normal (%)” value [8] was 92%, the “Population Pyknosed Nuclei (%)” value [8] was 3% and the “Population Tubulin-Different-Phenotype (%)” value [8] was 28%. The “Total Cell Count” value [8] was 83, the “Population Apoptotic (%)” value [9] was 50% and the “Population Fragmented Nuclei (%)” value [9] was 16%. The “Population Healthy Nuclei (%)” value [9] was 75%, the “Population Hoechst High Intensity Objects (%)” value [9] was 7% and the “Population Membrane Permeable-Phenotype (%)” value [9] was 7%. The “Population Mitochondria Different-Phenotype (%)” value [9] was 31%, the “Population Mitotic Cells (%)” value [9] was 50% and the “Population Normal (%)” value [9] was 92%. For the same compound, the “Population Pyknosed Nuclei (%)” value [9] was 7%, the “Population Tubulin-Different-Phenotype (%)” value [9] was 13% and the “Total Cell Count” value [9] was 117. For the same compound, the “Population Apoptotic (%)” value [10] was 71%, the “Population Fragmented Nuclei (%)” value [10] was 9% and the “Population Healthy Nuclei (%)” value [10] was 80%. The “Population Hoechst High Intensity Objects (%)” value [10] was 2%, the “Population Membrane Permeable-Phenotype (%)” value [10] was 10% and the “Population Mitochondria Different-Phenotype (%)” value [10] was 42%. For the same compound, the “Population Mitotic Cells (%)” value [10] was 28%, the “Population Normal (%)” value [10] was 97% and the “Population Pyknosed Nuclei (%)” value [10] was 9%. For the same compound, the “Population Tubulin-Different-Phenotype (%)” value [10] was 21%, the “Total Cell Count” value [10] was 73 and the “Population Apoptotic (%)” value [11] was 72%. The “Population Fragmented Nuclei (%)” value [11] was 33%, the “Population Healthy Nuclei (%)” value [11] was 47% and the “Population Hoechst High Intensity Objects (%)” value [11] was 9%. For the same compound, the “Population Membrane Permeable-Phenotype (%)” value [11] was 0%, the “Population Mitochondria Different-Phenotype (%)” value [11] was 34% and the “Population Mitotic Cells (%)” value [11] was 27%. The “Population Normal (%)” value [11] was 90%, the “Population Pyknosed Nuclei (%)” value [11] was 19% and the “Population Tubulin-Different-Phenotype (%)” value [11] was 7%. For the same compound, the “Total Cell Count” value [11] was 213, the “Population Apoptotic (%)” value [12] was 90% and the “Population Fragmented Nuclei (%)” value [12] was 14%. The “Population Healthy Nuclei (%)” value [12] was 70%, the “Population Membrane Permeable-Phenotype (%)” value [12] was 20% and the “Population Mitochondria Different-Phenotype (%)” value [12] was 54%. The “Population Mitotic Cells (%)” value [12] was 9%, the “Population Pyknosed Nuclei (%)” value [12] was 14% and the “Population Tubulin-Different-Phenotype (%)” value [12] was 45%. For the same compound, the “Total Cell Count” value [12] was 83.
